Measured values taken from ChEMBL document CHEMBL2040723, “1,4-dioxane, a suitable scaffold for the development of novel M₃ muscarinic receptor antagonists” (J Med Chem, 2012).
Active and inactive are the calls of the source. The rule behind the calls is not given here.

Legend:
[1] = target: T1, Muscarinic acetylcholine receptor M2 (Homo sapiens, UniProt P08172); experiment: Displacement of [3H]N-methylscopolamine from human muscarinic M2 receptor expressed in CHO cells after 120 mins by scintillation counting; type: cell-based
T1 sequence (P08172 whole entry): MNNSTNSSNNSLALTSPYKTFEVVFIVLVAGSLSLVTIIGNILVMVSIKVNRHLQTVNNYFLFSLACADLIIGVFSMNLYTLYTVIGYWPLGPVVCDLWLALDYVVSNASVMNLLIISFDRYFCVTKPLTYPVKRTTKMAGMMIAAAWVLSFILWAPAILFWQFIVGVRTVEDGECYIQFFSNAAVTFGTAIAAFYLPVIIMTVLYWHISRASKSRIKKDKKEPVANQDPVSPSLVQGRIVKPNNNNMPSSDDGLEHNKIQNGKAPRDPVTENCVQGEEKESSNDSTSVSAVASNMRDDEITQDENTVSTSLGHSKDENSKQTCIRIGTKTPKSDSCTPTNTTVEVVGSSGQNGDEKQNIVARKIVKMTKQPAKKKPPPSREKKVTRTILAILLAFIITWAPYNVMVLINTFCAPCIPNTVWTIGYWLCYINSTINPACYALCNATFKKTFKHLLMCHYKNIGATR

[2] = target: T2, Muscarinic acetylcholine receptor M5 (Homo sapiens, UniProt P08912); experiment: Displacement of [3H]N-methylscopolamine from human muscarinic M5 receptor expressed in CHO cells after 120 mins by scintillation counting; type: cell-based
T2 sequence (P08912 whole entry): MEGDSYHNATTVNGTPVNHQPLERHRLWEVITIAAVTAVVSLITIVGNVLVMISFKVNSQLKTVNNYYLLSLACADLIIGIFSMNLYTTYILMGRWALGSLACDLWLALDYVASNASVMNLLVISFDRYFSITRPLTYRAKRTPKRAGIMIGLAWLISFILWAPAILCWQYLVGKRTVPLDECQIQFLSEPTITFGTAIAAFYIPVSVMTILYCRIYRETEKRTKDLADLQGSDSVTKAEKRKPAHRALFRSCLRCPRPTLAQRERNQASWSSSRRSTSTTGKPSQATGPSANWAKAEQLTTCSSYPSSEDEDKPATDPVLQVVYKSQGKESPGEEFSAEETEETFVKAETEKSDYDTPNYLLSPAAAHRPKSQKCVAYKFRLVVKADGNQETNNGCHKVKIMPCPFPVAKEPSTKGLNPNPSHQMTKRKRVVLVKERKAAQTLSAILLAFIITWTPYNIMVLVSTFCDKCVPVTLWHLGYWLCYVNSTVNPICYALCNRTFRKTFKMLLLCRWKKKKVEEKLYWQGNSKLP

[3] = Antagonist activity at muscarinic M2 receptor in guinea pig left atrium assessed as dissociation constant after 45 mins; type: functional, Cavia porcellus, Cardiac atrium
How it was run: (§1)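 Isolated guinea pig tissues: left atrium (M2), ileum (M3) and lung strips (putative M4). Antagonist dissociation constants were calculated by the Furchgott method and reported as pKB, as mean ± SEM of four to six independent experiments. Agonist reference for the tissue responses was bethanechol.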

Cavia porcellus [4] = species on record: Cavia porcellus; experiment: Intrinsic activity at muscarinic M2 receptor in guinea pig left atrium after 45 mins relative to bethanechol; type: tissue-based; conditions: Cardiac atrium
How it was run: (§2)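 Guinea pig left atrium (M2) and ileum (M3) preparations. Intrinsic activity is the ratio of the compound's maximum response to the maximum response of bethanechol in that tissue. The pD2 is the −log of the agonist concentration giving 50% of the maximum response attainable in the tissue.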

[5] = Antagonist activity at muscarinic M3 receptor in guinea pig ileum assessed as dissociation constant after 45 mins; type: functional, Cavia porcellus; how it was run: as §1
Cavia porcellus [6] = species on record: Cavia porcellus; experiment: Intrinsic activity at muscarinic M3 receptor in guinea pig ileum after 45 mins relative to bethanechol; type: tissue-based; how it was run: as §2
[7] = Antagonist activity at muscarinic M4 receptor in guinea pig lung strips assessed as dissociation constant after 45 mins; type: functional, Cavia porcellus; how it was run: as §1
[8] = Antagonist activity at muscarinic M1 receptor in rabbit vas deferens assessed as dissociation constant after 45 mins; type: functional, Oryctolagus cuniculus
Rattus norvegicus [9] = experiment: Cardiovascular toxicity in anaesthetized Wistar rat assessed as changes in mean arterial pressure at 1 ug/kg, iv; type: organism-based, Artery; conditions: in vivo, 0.001 mg/kg
Rattus norvegicus [10] = experiment: Cardiovascular toxicity in anaesthetized Wistar rat assessed as changes in heart rate at 1 ug/kg, iv; type: organism-based; conditions: in vivo, 0.001 mg/kg
Rattus norvegicus [11] = experiment: Reduction in volume induced contraction of iv dosed anaesthetized Wistar rat urinary bladder assessed as inhibition of AUC peaks from saline baseline; type: functional; conditions: read-out: ID50 (the source's name)
Rattus norvegicus [12] = experiment: Reduction in volume induced contraction of iv dosed anaesthetized Wistar rat urinary bladder assessed as inhibition of VIBC amplitudes relative to untreated control; type: functional
[13] = Agonist potency at muscarinic M3 receptor in guinea pig ileum after 45 mins; type: functional, Cavia porcellus
How it was run: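 Isolated guinea pig ileum (M3) functional assay. pD2 is the −log of the agonist concentration giving 50% of the maximum response attainable in that tissue. Intrinsic activity is the ratio of the agonist's maximum response to that of bethanechol. Results are mean ± SEM of four to six independent experiments.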

[14] = target: T3, Muscarinic acetylcholine receptor M4 (Homo sapiens, UniProt P08173); experiment: Displacement of [3H]N-methylscopolamine from human muscarinic M4 receptor expressed in CHO cells after 120 mins by scintillation counting; type: cell-based
T3 sequence (P08173 whole entry): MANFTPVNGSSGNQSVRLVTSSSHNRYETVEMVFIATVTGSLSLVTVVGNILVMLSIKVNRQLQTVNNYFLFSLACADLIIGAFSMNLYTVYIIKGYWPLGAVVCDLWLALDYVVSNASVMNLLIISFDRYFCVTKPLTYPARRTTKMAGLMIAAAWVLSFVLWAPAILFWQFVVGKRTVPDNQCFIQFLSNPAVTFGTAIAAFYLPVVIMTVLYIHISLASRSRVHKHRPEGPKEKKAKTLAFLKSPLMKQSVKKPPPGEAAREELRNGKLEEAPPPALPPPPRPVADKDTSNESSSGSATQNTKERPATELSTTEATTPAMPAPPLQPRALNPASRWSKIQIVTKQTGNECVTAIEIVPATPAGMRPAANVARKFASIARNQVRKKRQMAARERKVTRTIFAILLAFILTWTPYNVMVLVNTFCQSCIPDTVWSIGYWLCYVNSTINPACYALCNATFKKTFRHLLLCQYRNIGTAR

[15] = Agonist potency at muscarinic M2 receptor in guinea pig left atrium after 45 mins; type: functional, Cavia porcellus, Cardiac atrium
Cavia porcellus [16] = species on record: Cavia porcellus; experiment: Antagonist activity at muscarinic M4 receptor in guinea pig lung strips up to 10 uM after 45 mins; type: functional
How it was run: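 Guinea pig lung strips (putative M4) were tested for agonist activity and then for antagonism at concentrations up to 10 μM. Dissociation constants (pKB) were calculated by the Furchgott method from four to six independent experiments.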

Cavia porcellus [17] = species on record: Cavia porcellus

Structure (SMILES) | Ki [1] [µM] | Ki [2] [µM] | pKb [3] | Intrinsic activity (Cavia porcellus [4]) | pKb [5] | Intrinsic activity (Cavia porcellus [6]) | pKb [7] | Ki [14] [µM] | other results
C[N+](C)(C)C[C@H]1COCC(c2ccccc2)(c2ccccc2)O1.[I-] | 0.00282 | 0.0017 | 7.31 | 0 | 8.52 | 0 | 6.7 | – | pKb [8]: 8.86; Activity (Rattus norvegicus [9]): -12%; Activity (Rattus norvegicus [10]): 5%; ED50 (Rattus norvegicus [11]): 0.201 mg/kg; Imax (Rattus norvegicus [12]): 96%
C[N+](C)(C)C[C@@H]1COCC(c2ccccc2)(c2ccccc2)O1.[I-] | 0.0331 | 0.107 | 6.67 | 0 | – | 0 | 6.62 | – | –
CN(C)C[C@H]1COCC(c2ccccc2)(c2ccccc2)O1.O=C(O)C(=O)O | 0.00977 | 0.00182 | 7.63 | 0 | – | 0 | 6.94 | – | –
CN(C)C[C@@H]1COCC(c2ccccc2)(c2ccccc2)O1.O=C(O)C(=O)O | 0.0955 | 0.0813 | 7 | 0 | – | 0 | – | – | –
CN(C)C[C@@H]1COC(c2ccccc2)(c2ccccc2)O1.O=C(O)C(=O)O | – | – | 7.11 | – | 6.38 | – | – | – | –
C[C@H]1COC[C@@H](C[N+](C)(C)C)O1.[I-] | – | – | – | 1 | – | 1 | – | – | pD2 [13]: 7.34
C[N+](C)(C)CC1COCC(c2ccccc2)(c2ccccc2)O1.[I-] (racemic) | 0.00575 | 0.00437 | 8.21 | 0 | 8.34 | 0 | 7.77 | – | –
CN(C)CC1COCC(c2ccccc2)(c2ccccc2)O1.O=C(O)C(=O)O (racemic) | 0.0166 | 0.00537 | 6.95 | 0 | 8.24 | 0 | 7.02 | – | pKb [8]: 7.86; Activity (Rattus norvegicus [9]): -18%; Activity (Rattus norvegicus [10]): 4%; ED50 (Rattus norvegicus [11]): 0.134 mg/kg; Imax (Rattus norvegicus [12]): 72%
CC[C@H]1COC[C@@H](C[N+](C)(C)C)O1.[I-] (relative stereo) | 6.31 | 26.3 | – | 1 | – | 1 | – | 25.1 | pD2 [15]: 5.62; pD2 [13]: 4.82; Activity (Cavia porcellus [16]): inactive; pD2 (Cavia porcellus [17]): inactive
CC[C@@H]1COC[C@@H](C[N+](C)(C)C)O1.[I-] (relative stereo) | 18.2 | > 100 | – | 0.7 | – | 1 | – | > 100 | pD2 [15]: 5.45; pD2 [13]: 5.19; Activity (Cavia porcellus [16]): inactive; pD2 (Cavia porcellus [17]): inactive
C[N+](C)(C)C[C@@H]1COC[C@H](c2ccccc2)O1.[I-] (relative stereo) | – | – | 5.56 | 0 | – | 0 | 5.24 | 12.3 | –
C[N+](C)(C)C[C@@H]1COC[C@@H](c2ccccc2)O1.[I-] (relative stereo) | – | – | 5.14 | 0 | <5 | 0 | <5 | 29.5 | –
C[N+](C)(C)C[C@@H]1COC[C@H](C(c2ccccc2)c2ccccc2)O1 (relative stereo) | 28.2 | 7.59 | – | – | – | – | – | 11.2 | –
C[N+](C)(C)C[C@@H]1COC[C@@H](C(c2ccccc2)c2ccccc2)O1 (relative stereo) | 79.4 | 31.6 | – | – | – | – | – | 17 | –
C[N+]1(C)CCC(OC(=O)C(c2ccccc2)c2ccccc2)CC1.[I-] [4-DAMP] | – | – | 8 | – | 9.02 | – | 9.4 | – | –
COc1ccccc1CNCCCCCCNCCCCCCCCNCCCCCCNCc1ccccc1OC [METHOCTRAMINE] | – | – | 7.8 | – | 6.3 | – | 7.6 | – | –
CCN(CC)CC#CCOC(=O)C(O)(c1ccccc1)C1CCCCC1 (stereo not given) [OXYBUTYNIN] | – | – | – | 0 | – | 0 | – | – | Activity (Rattus norvegicus [9]): 20%; Activity (Rattus norvegicus [10]): 7%; ED50 (Rattus norvegicus [11]): 0.347 mg/kg; Imax (Rattus norvegicus [12]): 75%
